# Screening data (PubChem BioAssay)
# An excerpt weighted towards active compounds, which were near 3.7% of everything screened.
# FGF22 binding = FGF22 (human) thermal shift binding; Q9HCT0; recombinant FGF22 thermal shift, SYPRO orange fluorescence; percent of sucrose octasulfate shift, DMSO zero; activity (Tm shift, normalised), % at 9.99 µM; hit rate 1.5% among 340,000; AID 651658;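 active = mean Tm shift, scaled 0 neutral to 100 positive control, at about 1.3% or above, every replicate too, limit read from the data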
# DENV2 CPE = inhibitors of DENV2 cytopathic effect; DENV2-infected cells, cytopathic effect rescue, plate reader; CPE inhibition, % at 9.99 µM; hit rate 1.7% among 350,000; AID 651640; in the data active = CPE inhibition above about 20%, passing the limit was not always enough; tested in BHK-21 cells;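 note: 0% = median of neutral control wells and 100% = median of positive control wells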
# E-sel inducer = E-selectin induction on HUVECs; P16581; HUVEC E-selectin immunofluorescence imaging; normalized: neutral wells 0, TNF-alpha wells 100; activation, % at 7.58 µM; hit rate 0.37% among 260,000;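 active = mean E-selectin-positive cell signal at least 10% of the positive control, reached in at least 60% of replicates, without over 20% cell loss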
#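 Assay system: HUVEC primary endothelial cells. Input: 3,000 HUVEC seeded per well. Doses: one compound dose added by pin transfer. Read-out basis: % PE-positive cells. Benchmarks: TNF-alpha high, DMSO low. Detection: immunofluorescence imaging. Buffer or medium: EGM-2, gelatin.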
# ERAP1 HTS inh = blocks human ERAP1 aminopeptidase activity | Q9NZ08 | recombinant ERAP1, Leu-AMC fluorescence, 60 min | inhibition, % at 10.7 µM | hit rate 0.15% among 340,000 | AID 652197;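 active = mean replicate inhibition of at least 30%, or all replicates individually reaching that 30% level; inactive = mean below 30% and not every replicate reaching it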;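 note: 0% = neutral control wells and 100% = L-leucinethiol positive control wells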
# Target sequence (Q9NZ08 whole entry, looked up): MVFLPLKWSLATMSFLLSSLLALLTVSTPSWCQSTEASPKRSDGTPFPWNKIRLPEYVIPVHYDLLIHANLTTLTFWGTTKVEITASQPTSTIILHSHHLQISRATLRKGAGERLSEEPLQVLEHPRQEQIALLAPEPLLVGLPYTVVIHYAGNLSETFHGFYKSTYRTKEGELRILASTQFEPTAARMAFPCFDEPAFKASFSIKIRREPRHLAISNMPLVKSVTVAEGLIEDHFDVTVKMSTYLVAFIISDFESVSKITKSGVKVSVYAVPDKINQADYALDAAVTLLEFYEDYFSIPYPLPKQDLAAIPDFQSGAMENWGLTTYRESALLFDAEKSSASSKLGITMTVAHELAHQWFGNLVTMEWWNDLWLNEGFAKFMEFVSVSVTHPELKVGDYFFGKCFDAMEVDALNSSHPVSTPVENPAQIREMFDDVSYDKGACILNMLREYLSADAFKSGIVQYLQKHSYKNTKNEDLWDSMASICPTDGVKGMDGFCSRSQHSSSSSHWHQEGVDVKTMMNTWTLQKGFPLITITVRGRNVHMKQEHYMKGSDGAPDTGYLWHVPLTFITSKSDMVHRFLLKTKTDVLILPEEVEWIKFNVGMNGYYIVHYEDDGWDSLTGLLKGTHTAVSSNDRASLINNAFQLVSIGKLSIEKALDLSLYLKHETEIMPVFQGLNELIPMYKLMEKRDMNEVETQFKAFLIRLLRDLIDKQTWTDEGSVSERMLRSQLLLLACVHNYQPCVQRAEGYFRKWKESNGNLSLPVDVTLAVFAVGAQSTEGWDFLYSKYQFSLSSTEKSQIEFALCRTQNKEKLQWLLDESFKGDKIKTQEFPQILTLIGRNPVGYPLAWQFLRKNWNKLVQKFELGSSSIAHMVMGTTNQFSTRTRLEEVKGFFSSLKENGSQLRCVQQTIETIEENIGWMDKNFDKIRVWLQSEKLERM
# CFTR F508del cor = CFTR F508del correction in bronchial cells; hit rate 0.36% among 350,000; CFBE cells, YFP halide quenching; stimulated with forskolin plus potentiator P3; % fluorescence drop versus neutral controls; activity (quench increase), % at 7.58 µM;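 active = mean added fluorescence quench of at least 8% versus neutral control, with both replicates also reaching 8%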;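 note: cells transiently co-express mutant CFTR-F508del with the halide-sensitive YFP; corrector assay measuring rescue of mutant channel to the surface after 24 h compound exposure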
# Numbers without * were called inactive; ? = inconclusive; . = no result shown.
SMILES,FGF22 binding,DENV2 CPE,E-sel inducer,ERAP1 HTS inh,CFTR F508del cor
Cc1ccc(S(=O)(=O)CCSC(=N)N)cc1,44*,.,.,-2,-9
O=C(CC1CC1)N1[C@@H]2CN(S(=O)(=O)c3ccccc3)c3ccccc3[C@@H]2[C@@H]1CO,0,-2,1,-2,1
C[C@H]1CN([C@@H](C)CO)C(=O)c2cc(NS(=O)(=O)c3ccc(Cl)cc3)ccc2O[C@@H]1CN(C)S(=O)(=O)c1cccs1,0,39*,0,0,2
COc1ccc(S(=O)(=O)Nc2ccc3c(c2)C(=O)N([C@@H](C)CO)C[C@H](C)[C@H](CN(C)C(=O)Cc2ccccc2)OCCCC[C@H](C)O3)cc1,0,9,0,-2,4
COc1ccc2c(C)cc(N3CCN(Cc4ccccc4)CC3)nc2c1,0,?,0,37*,0
COc1cccc(-c2cnc3c(c2)C(=O)N([C@H](C)CO)C[C@H](C)[C@H](CN(C)C(=O)NC2CCCCC2)O3)c1,0,8,-6,-1,0
C[C@@H]1CN([C@H](C)CO)C(=O)Cc2cc(NC(=O)CCC(F)(F)F)ccc2O[C@@H]1CN(C)Cc1ccc(C(=O)Nc2ccccc2N)cc1,0,38*,.,0,-1
COc1ccc(C(CC(=O)O)n2cnnn2)cc1 (stereo unspecified),42,-4,.,4,1
O=C(NC[C@H]1CC[C@@H]2[C@@H](CN2S(=O)(=O)c2ccccc2[N+](=O)[O-])O1)c1cccnc1,.,12,.,0,-4
COC(=O)C[C@H]1CC[C@@H]2[C@@H](COc3ccc(NC(=O)NCc4ccccc4)cc3C(=O)N2C)O1,0,5,0,.,-2
CN(C)C(=O)c1ccc(-c2ccc([C@@H]3[C@@H](C#N)N(C(=O)Nc4ccccc4F)[C@H]3CO)cc2)cc1,0,-3,-1,-2,3
CO[C@H]1CN(C)C(=O)c2cc(NC(=O)Nc3ccccc3)ccc2OC[C@H](C)N(C(C)=O)C[C@H]1C,0,66*,0,5,1
N#C[C@H]1[C@@H](c2ccc(C#CC3CC3)cc2)[C@@H](CO)N1S(=O)(=O)c1ccccc1,0,5,-1,-1,2
Cc1cccc(S(=O)(=O)N[C@H]2CC[C@H](CCn3cc(-c4ccccn4)nn3)O[C@@H]2CO)c1,0,1,0,1,2
C[C@@H]1CCCCO[C@H](CN(C)C(=O)Nc2cccc3ccccc23)[C@H](C)CN([C@@H](C)CO)C(=O)c2cc(NC(=O)Nc3cccc4ccccc34)ccc2O1,0,-14,0,-3,-1
O=C(C[C@@H]1CC[C@H]2[C@@H](COC[C@H](O)CN2CC2CCCCC2)O1)NCC1CC1,0,0,0,-1,-3
CC(=O)N(c1ccccc1)c1ccc([N+](=O)[O-])cc1[N+](=O)[O-],.,.,1,.,.
C[C@H](CO)N1C[C@H](C)[C@H](CN(C)C(=O)Nc2cccc3ccccc23)Oc2c(NS(=O)(=O)c3ccccc3)cccc2C1=O,0,.,0,1,-3
N#C[C@H]1[C@H](c2ccc(C3=CCCCC3)cc2)[C@@H](CO)N1C(=O)NC1CCCCC1,0,-4,0,0,10*
CCCc1nn(-c2cc(Cl)ccc2OC)c2c1C(=O)CCC2,0,4,0,-1,-1
CO[C@@H]1CN(C)C(=O)c2ccc(NC(=O)C3CCC3)cc2OC[C@H](C)N(Cc2nccs2)C[C@H]1C,0,27*,0,-3,0
CCOc1ccc(NC(=O)c2nn(C)c(C(=O)Nc3ccc(OCC)cc3)c2[N+](=O)[O-])cc1,0,34*,0,-1,-2
O=C(Nc1ccc(F)cc1)C1CCN(C(=O)c2ccc(F)cc2)CC1,0,-5,5,1,14*
C[C@@H]1CN([C@H](C)CO)C(=O)c2cc(NC(=O)CCCCCC(=O)Nc3ccccc3N)ccc2O[C@@H]1CN(C)C(=O)Nc1ccccc1,.,.,0,.,.
CN1[C@@H]2Cn3c(ccc(C4=CCCC4)c3=O)[C@H]1[C@@H](C(=O)N1CCCCC1)[C@@H]2CO,0,110*,0,1,.
SMILES,FGF22 binding,DENV2 CPE,E-sel inducer,ERAP1 HTS inh,CFTR F508del cor
Cc1ccc(S(=O)(=O)N2[C@@H](c3ccc(Br)cc3)C(C(=O)O)=CC[C@H]2c2ccc(C(C)C)cc2)cc1,0,23*,0,.,3
CN1C(=O)c2cc(NC(=O)c3ccc(C(F)(F)F)cc3)ccc2OC[C@H]2O[C@H](CC(=O)NC3Cc4ccccc4C3)CC[C@@H]21,0,-4,0,1,-1
COc1ccc(C2CCc3cc4c(cc3C2=NO)OCO4)cc1OC (stereo unspecified),43*,-5,0,3,4
O=C(Nc1ccc(-c2csc(Nc3cccc(C(F)(F)F)c3)n2)cc1)c1cc([N+](=O)[O-])cc(C(F)(F)F)c1,0,135*,.,0,2
CCCN1C[C@@H](C)[C@H](OC)CN(C)C(=O)c2ccc(NS(=O)(=O)c3ccccc3)cc2OC[C@@H]1C,0,37*,0,-1,2
Cc1cc(NC(=O)CCc2c[nH]c3ccccc23)ccc1Oc1cccnc1,1,3,1,-3,2
CN(C)c1cccc(C(=O)NCc2ccc3c(c2)OCO3)c1,0,?,29*,-5,2
COc1ccccc1/C=C(/NC(=O)c1ccccc1)C(=O)NCCN1CCOCC1,44*,0,0,2,1
C[C@H](CO)N1C[C@H](C)[C@H](CN(C)S(=O)(=O)c2ccccc2)Oc2ccc(NC(=O)Nc3ccc(F)cc3)cc2CC1=O,0,14,41*,-4,-3
CCOC(=O)Cn1c(COc2ccccc2OC)[n+](C)c2ccccc21,0,8,.,-3,0
C[C@@H]1CN([C@@H](C)CO)C(=O)Cc2cc(NC(=O)CCC(F)(F)F)ccc2O[C@H]1CN(C)Cc1ccc(C(F)(F)F)cc1,0,1,0,0,2
CCOC(=O)N1CCN(Cc2c(NC(=O)c3ccco3)sc(C)c2C)CC1,44*,?,-1,-2,4
CCCN1CCC(NC(=O)CC2C(=O)NCCN2Cc2cccc(OC)c2)CC1 (stereo unspecified),0,85*,-1,-1,-2
CC(C)C(=O)Nc1ccc2c(c1)C(=O)N(C)[C@@H]1CC[C@@H](CC(=O)O)O[C@H]1CO2,-1,3,0,0,-1
COc1cc(C(=S)N2CCCC2)ccc1OCc1ccc(C)cc1,0,47*,.,-1,-1
COc1cc(C(=O)Nc2nc3ccccc3[nH]2)ccc1OC(F)F,0,3,4,.,2
